Compound activity: PubChem, NMMLSC
Sampled rows, rich in hits. Any-hit rate of the full collection: about 2.5%.
Efflux pump mplx = inhibitors of Candida efflux pumps in yeast, primary screen, S. cerevisiae, Nile Red, multiplex. actives 0.44% (n = 330,000). inhibition, % at 10 µM. S. cerevisiae Candida pump triplex;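 active means plate passing quality check with inhibition over a set limit, or well fluorescence over plate mean plus 4 SD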;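 further: Nile Red retained in pooled yeast measured as flow cytometry median fluorescence; higher means more Nile Red kept so more efflux inhibition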
MEKK2wt PB1 HTS = modulators of MEK5 binding to wildtype MEKK2, primary screen, biochemical, multiplex bead flow cytometry, Alexa488-MEK5 | actives 1.1% (n = 290,000) | AID 1531, 2009 | Alexa488-MEK5 binding to MEKK2 WT; actives lie on both sides | binding response (% of control), % at 10 µM; in the data active means binding response below about 67% or above about 130%
ABCB1 block = ABCB1 efflux pump inhibitors, primary screen, cell-based, multiplex, flow cytometry, ABCG2 counter-screen | ATP-dependent translocase ABCB1 (Homo sapiens), P08183 | CCRF-Adr cells, JC-1 efflux | inhibition, % at 6.6 µM | actives 0.067% (n = 190,000); in the data active means inhibition above about 40%;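 further: higher value means more JC-1 retained so stronger ABCB1 efflux block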
MEKK3 PB1 HTS = modulators of MEKK3-MEK5 PB1 binding, primary screen, biochemical, wildtype MEKK3, multiplex bead flow cytometry, Alexa488-MEK5; bead-based flow cytometry, Alexa488-MEK5 binding to MEKK3; actives lie on both sides; 0 = blocked by unlabeled MEK5, 100 = vehicle; binding response (% of control), % at 10 µM; actives 1.4% (n = 290,000); AID 1529, 2009;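 active means binding response more than 3 SD above or below the average of its plate-row segment, actives on both sides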;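 further: Alexa488 bead fluorescence after subtracting the streptavidin-only scavenger bead signal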
ABCG2 inh = ABCG2 efflux pump inhibitors, primary screen, multiplex with ABCB1, IgMXP3 cells, flow cytometry | JC-1 efflux | actives 0.1% (n = 190,000) | inhibition, % at 6.6 µM | AID 1325, 2008 | Broad substrate specificity ATP-binding cassette transporter ABCG2 (Homo sapiens), Q9UNQ0;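 active means inhibition above 80%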
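Test system: ABCG2 IgMXP3 and barcoded ABCB1 CCRF-Adr cell mix; Schedule: cells with compound and JC-1, 10 min at 25 °C, rotating, no wash; Technique: flow cytometry of retained JC-1 fluorescence; Measure: % inhibition of efflux relative to nicardipine and DMSO; Controls: nicardipine high and DMSO low controls.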
MEKK2 mut-MEK5 = MEK5 binding signal on mutant MEKK2 PB1, primary screen, biochemical, multiplex bead flow cytometry, Alexa488-MEK5; Alexa488-MEK5 binding to MEKK2 mutant; percent response, % at 10 µM; actives 0.35% (n = 290,000); AID 1530, 2009; in the data active means percent response above about 24%, passing the limit was not always enough
Yeast cmpd fluor = flagged as fluorescent in efflux inhibitor counter-screen; fluorescence ratio to DMSO, % at 10 µM; S. cerevisiae AD/pABC3, compound fluorescence, flow cytometry; actives 4% (n = 1,700); shares compounds with Efflux pump mplx;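 active means fluorescence ratio to DMSO above its plate's cutoff, the plate mean ratio plus 5 SD, cut at about 210% in these data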;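 further: unstained yeast with no Nile Red so the signal is compound autofluorescence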
Mdr1 pump inh = inhibitors of Candida albicans Mdr1 efflux, confirmation, flow cytometry, singleplex, Cherry Pick1 set; shares compounds with Efflux pump mplx; S. cerevisiae AD/CaMDR1, Nile Red efflux; inhibition, % at 10 µM; actives 1% (n = 1,700); in the data active means inhibition above about 26%;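 further: higher means more Nile Red retained so more efflux inhibition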
Cdr2 pump inh = inhibitors of Candida albicans Cdr2 efflux pump, confirmation, S. cerevisiae AD/CaCDR2, flow cytometry, cherry pick 1, singleplex; shares compounds with Efflux pump mplx; Nile Red retention; Nile Red retention ratio vs DMSO, % at 10 µM; actives 4% (n = 1,700); AID 588520, 2011; in the data active means Nile Red retention ratio vs DMSO above about 190%;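 further: higher ratio means more blocking of Cdr2 efflux of the dye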
CaCdr1 efflux inh = inhibitors of Candida albicans Cdr1 efflux pump, confirmation, S. cerevisiae AD/CaCDR1, flow cytometry, cherry pick 1, singleplex; shares compounds with Efflux pump mplx; Nile Red efflux; inhibition, % at 10 µM; actives 1% (n = 1,700); AID 588522, 2011;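 active means inhibition above the screen-wide mean plus twice its standard deviation, cut at about 32% in these data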
Each line names hits and unclear results; the compound was inactive in the other large screens (follow-up assays come after a bar, where shown).

COc1ccc(OCc2cc(C(=O)NC(C)Cc3ccccn3)no2)c(Cl)c1 (centres undefined)	Efflux pump mplx 1.6 (no result: ABCB1 block, ABCG2 inh) | Yeast cmpd fluor inactive | Mdr1 pump inh inactive | Cdr2 pump inh inactive | CaCdr1 efflux inh inactive
COCC(C)NC(=O)c1nn(Cc2ccccc2)c(=O)c2ccccc12 (centres undefined)	none (no result: ABCB1 block, ABCG2 inh)
O=C(Nc1ccccc1)N1CCCC(c2nc(-c3ccc(F)cc3)no2)C1 (centres undefined)	none
CCC(NC(=O)c1cc(COc2ccc(OC)cc2Cl)on1)c1ccncc1 (centres undefined)	none (no result: ABCB1 block, ABCG2 inh) | Yeast cmpd fluor inactive | Mdr1 pump inh inactive | Cdr2 pump inh inactive | CaCdr1 efflux inh inactive
Cc1ccc(S(=O)(=O)N/N=C\c2ccc(C)o2)cc1	none
COC(=O)c1ccccc1NC(=S)N(Cc1ccc2c(c1)OCO2)Cc1cc2ccc(OC)cc2[nH]c1=O	Efflux pump mplx 6.4 | Yeast cmpd fluor inactive | Mdr1 pump inh inactive | Cdr2 pump inh inactive | CaCdr1 efflux inh inactive
O=c1/c(=C/c2ccco2)sc2nc(-c3ccccc3Br)nn12	none | Yeast cmpd fluor inactive | Mdr1 pump inh inactive | Cdr2 pump inh inactive | CaCdr1 efflux inh inactive
Fc1cccc(Cl)c1Cn1nnc2c(NCc3ccccn3)ncnc21	none
Cc1ccc(/C=c2\sc3nc(-c4cccs4)nn3c2=O)o1	Efflux pump mplx 0.5 | Yeast cmpd fluor inactive | Mdr1 pump inh inactive | Cdr2 pump inh inactive | CaCdr1 efflux inh inactive
COc1ccc(NC(=O)c2c[nH]n3c(=O)cc(C4CCN(C(=O)OC(C)(C)C)CC4)nc23)cc1Cl	Efflux pump mplx 1.1 | Yeast cmpd fluor inactive | Mdr1 pump inh inactive | Cdr2 pump inh inactive | CaCdr1 efflux inh inactive
COc1ccc(OCc2cc(C(=O)N(C)C3CCOC3)no2)c(Cl)c1 (centres undefined)	none (no result: ABCB1 block, ABCG2 inh) | Yeast cmpd fluor inactive | Mdr1 pump inh inactive | Cdr2 pump inh inactive | CaCdr1 efflux inh inactive
c1ccc(-c2cnc(SCCN3CCOCC3)n2CC2CCCO2)cc1 (centres undefined)	none
Cc1cccc(N(C(=O)CNC(=O)c2ccco2)C(C(=O)NCC2CCCO2)c2ccccc2)c1 (centres undefined)	none
COc1ccc(C(=O)NCc2nnc(SCC(=O)N3CCCC3)o2)cc1OC	none (no result: ABCB1 block, ABCG2 inh)
CCC1CC(C(=O)Nc2ccccc2)C(=O)O1 (centres undefined)	none (no result: MEKK2wt PB1 HTS, ABCB1 block, MEKK3 PB1 HTS, ABCG2 inh, MEKK2 mut-MEK5)
CCOC(=O)C(NCc1ccc2c(c1)OCO2)(NC(=O)c1ccccc1)C(F)(F)F (centres undefined)	none
COc1ccc(-c2cc(C(=O)Nc3ccc(C)c(N)c3)c3ccccc3n2)cc1	Efflux pump mplx 0.5 (no result: ABCB1 block, ABCG2 inh) | Yeast cmpd fluor inactive | Mdr1 pump inh inactive | Cdr2 pump inh inactive | CaCdr1 efflux inh inactive
